From PMC12086512 (Protein Science : A Publication of the Protein Society, 2025)

How the values were obtained:
[1] = system: His‐p67C (p67 residues 572–651); assay: ELISA, binding to immobilized p67C; design: species or system Theileria parva; conditions: 50 nM antibody
Summary of the method: (§1)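 Proteins coated overnight at 4°C in PBS: full-length C-His p67 (Expi293, Ni-NTA), p67 fragments (E. coli BL21(DE3), GST/6xHis fusion, glutathione resin, TEV cleavage where needed), ubiquitin or BSA. Fab detected with HRP anti-FLAG, IgG with HRP anti-Fc. Eight washes with PBS/0.25% Tween 20 between steps. TMB 2 min, stopped with 1.0 M phosphoric acid, A450 read.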

T. parva sporozoites = assay: In vitro sporozoite neutralization assay with bovine PBMCs; format: cell-based, Theileria parva; conditions: exact values not determined due to incomplete fitting
bovine serum albumin = assay: ELISA, negative control protein BSA; format: binding; conditions: serial dilutions of Fab
Summary of the method: as §1

ubiquitin = assay: ELISA, negative control protein ubiquitin; format: binding; conditions: serial dilutions of Fab
Summary of the method: as §1

p67^1 (residues 572–612) = assay: ELISA, binding to p67^1; design: species or system Theileria parva; conditions: 50 nM antibody
Summary of the method: as §1

full‐length p67 = assay: ELISA, binding to full-length p67; design: species or system Theileria parva; conditions: 50 nM antibody
Summary of the method: as §1

B1: Fab B11: phage-derived synthetic human Fab binding p67C, neutralizes T. parva sporozoites (antibody, V domains shown)
VH: EVQLVESGGGLVQPGGSLRLSCAASGFNISSSSIHWVRQAPGKGLEWVASISPYYSSTSYADSVKGRFTISADTSKNTAYLQMNSLRAEDTAVYYCARGPGYAMDYWGQGTLVTVSS
VL: DIQMTQSPSSLSASVGDRVTITCRASQSVSSAVAWYQQKPGKAPKLLIYSASSLYSGVPSRFSGSRSGTDFTLTISSLQPEDFATYYCQQYYYAPITFGQGTKVEIK
Binding to p67C [1]: bound
Fold less neutralizing potency than IgGs B11 and 21.4 (T. parva sporozoites): roughly 10 fold
Binding to control protein bovine serum albumin (bovine serum albumin): no detectable binding
Binding to control protein ubiquitin (ubiquitin): no detectable binding
Binding to p67^1 (p67^1 (residues 572–612)): bound
Binding to full-length p67 (full‐length p67): bound
